Molecular target: Nucleic Acid
Test: In vitro inhibition of decoding site of bacterial rRNA (within the 30S ribosomal subunit) encoding luciferase reporter in transcription-translation assay
Format: functional, Bacteria
Outline: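 Coupled transcription–translation in bacterial S30 extract. Compounds were preincubated with the extract, then NTPs, amino acids and a plasmid encoding firefly luciferase were added, and plates were incubated 20 min at 25 °C. After chilling on ice, luciferin substrate was added for 15 min at room temperature and luminescence was read. Doses spanned 1 mM to 100 nM with six replicates per concentration. IC50 came from a variable-slope fit of light units vs log(c).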

## NC1CC(N)C(OC2OC(CO)C(O)C(O)C2N)C(O)C1O (configuration not stated)
  IC50: 3.9 µM

## NC(=O)[C@H]1CCCN1C(=O)C1CC(O)C(N)CC1N (some centres not stated)
  IC50: > 1000 µM

## NC1CC(N)C(C(=O)N2CCNCC2)CC1O (configuration not stated)
  IC50: > 1000 µM

## N#Cc1cccc(NC(=O)C2CC(O)C(N)CC2N)c1 (configuration not stated)
  IC50: 450 µM

## NC1CC(N)C(C(=O)N2CCC3(CC2)OCCO3)CC1O (configuration not stated)
  IC50: > 1000 µM

## NC1CC(N)C(C(=O)N2CCN(C3=NCCCN3)CC2)CC1O (configuration not stated)
  IC50: > 1000 µM

## NC(=O)C1CC(O)C(N)CC1N (configuration not stated)
  IC50: > 1000 µM

## NC1CC(N)C(C(=O)NCCN2CCOCC2)CC1O (configuration not stated)
  IC50: > 1000 µM

## NC1CC(N)C(C(=O)Nc2ccc(-c3cnco3)cc2)CC1O (configuration not stated)
  IC50: 59 µM

## NC1CC(N)C(C(=O)Nc2ccc(-n3ccnc3)cc2)CC1O (configuration not stated)
  IC50: 290 µM

## N[C@@H]1C[C@H](N)[C@@H](O)[C@H](O)[C@H]1O
  IC50: > 1000 µM

## NC1CC(N)C(C(=O)NCCCN2CCCC2=O)CC1O (configuration not stated)
  IC50: > 1000 µM

— ChEMBL document CHEMBL1134978, “Novel 2,5-dideoxystreptamine derivatives targeting the ribosomal decoding site RNA” (Bioorg Med Chem Lett, 2002)
